Assay results published in ChEMBL document CHEMBL4699576, “Oxidized Juncuenin B Analogues with Increased Antiproliferative Activity on Human Adherent Cell Lines: Semisynthesis and Biological Evaluation” (J Nat Prod, 2020).
Activity calls are given as the source filed them. No cut-off for these calls is given here.

Test system: A2780
Assay: Antiproliferative activity against human A2780 cells assessed as reduction in cell viability at 0.1 to 30 uM after 72 hrs by MTT assay
Type: functional, cell-based
Conditions: dose microM 0.1-30, time 72.0 hrs
Outline: (§1)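 Cells were grown in MEM with 10% FBS, 1% nonessential amino acids and 1% penicillin–streptomycin–amphotericin B at 37 °C in humidified 5% CO2. They were seeded at 5000 cells/well and exposed to 0.1–30 μM compound for 72 h. MTT (5 mg/mL solution) was added for 4 h, and formazan was dissolved in DMSO and read at 545 nm against untreated cells. IC50 values came from normalized sigmoidal dose–response fits.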

Row | Compound | Activity
1 | C=CC1=C(C)C(=O)C=C2C3(OC)C=CC(=O)C(C)=C3CCC21OC (racemic; 2a) | inactive
2 | C=CC1=C2CCc3c(ccc(O)c3C)C2=CC(=O)C1(C)OCC (racemic) | inactive
3 | C=CC1=C(C)C(=O)C=C2C3(OCC)C=CC(=O)C(C)=C3CCC21OCC (racemic) | inactive
4 | C=Cc1c(C)c(O)c(OC)c2c3c(ccc12)C(C)(OC)C(=O)C=C3 (racemic) | inactive
5 | C=CC1=C(C)C(=O)C=C2c3ccc(O)c(C)c3CC[C@]21OCC | inactive
6 | C=Cc1c(C)c(O)cc2c3c(ccc12)C(C)(OCC)C(=O)C=C3 (racemic) | inactive
7 | C=CC1=C(C)C(=O)C=C2C3=C(CCC21OCC)C(C)(OCC)C(=O)C=C3 (racemic; 6a) | Active
8 | C=CC1=C(C)C(=O)C=C2C3(OC)C=CC(=O)C(C)=C3CCC21OC (racemic; 2b) | inactive
9 | C=CC1=C(C)C(=O)C=C2C3=C(CCC21OCC)C(C)(OCC)C(=O)C=C3 (racemic; 6b) | Active

Test system: NIH3T3
Assay: Antiproliferative activity against mouse NIH/3T3 cells assessed as reduction in cell viability at 0.1 to 30 uM after 72 hrs by MTT assay
Type: functional, cell-based
Conditions: dose microM 0.1-30, time 72.0 hrs
Outline: as §1

Row | Compound | Activity
10 | C=CC1=C(C)C(=O)C=C2C3(OC)C=CC(=O)C(C)=C3CCC21OC (racemic; 2a) | inactive
11 | C=CC1=C2CCc3c(ccc(O)c3C)C2=CC(=O)C1(C)OCC (racemic) | inactive
12 | C=CC1=C(C)C(=O)C=C2C3(OCC)C=CC(=O)C(C)=C3CCC21OCC (racemic) | inactive
13 | C=Cc1c(C)c(O)c(OC)c2c3c(ccc12)C(C)(OC)C(=O)C=C3 (racemic) | inactive
14 | C=Cc1c(C)c(O)cc2c3c(ccc12)C(C)(OCC)C(=O)C=C3 (racemic) | inactive
15 | C=CC1=C(C)C(=O)C=C2C3=C(CCC21OCC)C(C)(OCC)C(=O)C=C3 (racemic; 6a) | Active
16 | C=CC1=C(C)C(=O)C=C2C3(OC)C=CC(=O)C(C)=C3CCC21OC (racemic; 2b) | inactive
17 | C=CC1=C(C)C(=O)C=C2C3=C(CCC21OCC)C(C)(OCC)C(=O)C=C3 (racemic; 6b) | Active

Test system: SiHa
Assay: Antiproliferative activity against human SiHa cells assessed as reduction in cell viability at 0.1 to 30 uM after 72 hrs by MTT assay
Type: functional, cell-based
Conditions: dose microM 0.1-30, time 72.0 hrs
Outline: as §1

Row | Compound | Activity
18 | C=CC1=C(C)C(=O)C=C2c3ccc(O)c(C)c3CC[C@]21OCC | inactive

Test system: C-33-A
Assay: Antiproliferative activity against human C33A cells assessed as reduction in cell viability at 0.1 to 30 uM after 72 hrs by MTT assay
Type: functional, cell-based
Conditions: dose microM 0.1-30, time 72.0 hrs
Outline: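 C33A cells were kept in MEM with 10% FBS, 1% nonessential amino acids and 1% penicillin–streptomycin–amphotericin B at 37 °C under 5% CO2. They were seeded at 10 000 cells/well and treated with 0.1–30 μM for 72 h. MTT (5 mg/mL solution) was added for 4 h, and formazan was dissolved in DMSO and read at 545 nm against untreated controls. IC50 values came from normalized sigmoidal curve fits.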

Row | Compound | Activity
19 | C=CC1=C(C)C(=O)C=C2C3(OC)C=CC(=O)C(C)=C3CCC21OC (racemic; 2a) | inactive
20 | C=CC1=C2CCc3c(ccc(O)c3C)C2=CC(=O)C1(C)OCC (racemic) | inactive
21 | C=CC1=C(C)C(=O)C=C2C3(OCC)C=CC(=O)C(C)=C3CCC21OCC (racemic) | inactive
22 | C=Cc1c(C)c(O)c(OC)c2c3c(ccc12)C(C)(OC)C(=O)C=C3 (racemic) | inactive
23 | C=CC1=C(C)C(=O)C=C2c3ccc(O)c(C)c3CC[C@]21OCC | inactive
24 | C=Cc1c(C)c(O)cc2c3c(ccc12)C(C)(OCC)C(=O)C=C3 (racemic) | inactive
25 | C=CC1=C(C)C(=O)C=C2C3=C(CCC21OCC)C(C)(OCC)C(=O)C=C3 (racemic; 6a) | Active
26 | C=CC1=C(C)C(=O)C=C2C3(OC)C=CC(=O)C(C)=C3CCC21OC (racemic; 2b) | inactive
27 | C=CC1=C(C)C(=O)C=C2C3=C(CCC21OCC)C(C)(OCC)C(=O)C=C3 (racemic; 6b) | Active

Test system: MCF7
Assay: Antiproliferative activity against human MCF7 cells assessed as reduction in cell viability at 0.1 to 30 uM after 72 hrs by MTT assay
Conditions: dose microM 0.1-30, time 72.0 hrs

Row | Compound | Activity
28 | C=CC1=C(C)C(=O)C=C2C3(OC)C=CC(=O)C(C)=C3CCC21OC (racemic; 2a) | inactive
29 | C=CC1=C2CCc3c(ccc(O)c3C)C2=CC(=O)C1(C)OCC (racemic) | inactive
30 | C=CC1=C(C)C(=O)C=C2C3(OCC)C=CC(=O)C(C)=C3CCC21OCC (racemic) | inactive
31 | C=Cc1c(C)c(O)c(OC)c2c3c(ccc12)C(C)(OC)C(=O)C=C3 (racemic) | inactive
32 | C=Cc1c(C)c(O)cc2c3c(ccc12)C(C)(OCC)C(=O)C=C3 (racemic) | inactive
33 | C=CC1=C(C)C(=O)C=C2C3=C(CCC21OCC)C(C)(OCC)C(=O)C=C3 (racemic; 6a) | Active
34 | C=CC1=C(C)C(=O)C=C2C3(OC)C=CC(=O)C(C)=C3CCC21OC (racemic; 2b) | inactive
35 | C=CC1=C(C)C(=O)C=C2C3=C(CCC21OCC)C(C)(OCC)C(=O)C=C3 (racemic; 6b) | Active

Test system: HeLa
Assay: Antiproliferative activity against human HeLa cells assessed as reduction in cell viability at 0.1 to 30 uM after 72 hrs by MTT assay
Conditions: dose microM 0.1-30, time 72.0 hrs

Row | Compound | Activity
36 | C=CC1=C(C)C(=O)C=C2C3(OC)C=CC(=O)C(C)=C3CCC21OC (racemic; 2a) | inactive
37 | C=CC1=C2CCc3c(ccc(O)c3C)C2=CC(=O)C1(C)OCC (racemic) | inactive
38 | C=CC1=C(C)C(=O)C=C2C3(OCC)C=CC(=O)C(C)=C3CCC21OCC (racemic) | inactive
39 | C=Cc1c(C)c(O)c(OC)c2c3c(ccc12)C(C)(OC)C(=O)C=C3 (racemic) | inactive
40 | C=CC1=C(C)C(=O)C=C2c3ccc(O)c(C)c3CC[C@]21OCC | inactive
41 | C=Cc1c(C)c(O)cc2c3c(ccc12)C(C)(OCC)C(=O)C=C3 (racemic) | inactive
42 | C=CC1=C(C)C(=O)C=C2C3=C(CCC21OCC)C(C)(OCC)C(=O)C=C3 (racemic; 6a) | Active
43 | C=CC1=C(C)C(=O)C=C2C3(OC)C=CC(=O)C(C)=C3CCC21OC (racemic; 2b) | inactive
44 | C=CC1=C(C)C(=O)C=C2C3=C(CCC21OCC)C(C)(OCC)C(=O)C=C3 (racemic; 6b) | Active
